Compound activity as filed in PubChem.
Sampled rows, rich in hits. Any-hit rate of the full collection: about 4.4%.
MsrA inhibitor: bovine MsrA enzyme inhibitors, primary screen, biochemical, absorbance, HTS; Methionine sulfoxide reductase A (Bos taurus); purified bovine MsrA, absorbance read-out; inhibition, % at 15.5 µM; 0.75% of 360,000 active; in the data active means inhibition above about 4.5%;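 further: 0% = vehicle wells with enzyme and 100% = reference inhibitor wells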
AHR act: AHR activators, primary screen, cell-based, luminescence, luciferase reporter, human | activation, % at 5 µM | AHR-responsive luciferase reporter cells | 2.5% of 320,000 active | AID 2796, 2010; in the data active means activation above about 47%;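 further: 0% = vehicle wells and 100% = reference agonist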
bovine MsrA act: bovine MsrA enzyme activators, primary screen, biochemical, absorbance, HTS; activation, % at 10.6 µM; AID 602163, 2012; purified bovine MsrA, absorbance read-out; 0.3% of 360,000 active; in the data active means activation above about 7.5%;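 further: 0% = vehicle and 100% = reference activator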
AI-2 QS mod: Vibrio harveyi AI-2 quorum sensing modulators, primary screen, JMH597 strain, luminescence/OD600 ratio | 0.4% of 300,000 active | AID 2094, 2009 | activity change, % at 7.5 µM | Vibrio harveyi JMH597 AI-2 luminescence/OD600 ratio, 9 h; hits give low values; strain lacks LuxN and CqsS sensors; 0 = neutral-control median; in the data active means activity change below about -75%, passing the limit was not always enough;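 further: luminescence divided by OD600 gain over 9 h not by final OD600 alone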
m5-HT2A agonist: mouse Htr2a agonists via beta-arrestin recruitment, primary screen, cell-based, luminescence; 5-hydroxytryptamine receptor 2A (Mus musculus), P35363; CHO-K1 mHTR2A beta-arrestin complementation; percent of 30 µM serotonin response; activation, % at 7.6 µM; 0.66% of 360,000 active;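 active means activation above a run cutoff, the mean activation of all tested compounds plus 3 SD, cut at about 14% in these data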;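 further: 0% = plate median of compound wells and 100% = 30 µM serotonin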
Tb MetRS inh: T. brucei MetRS inhibitors, primary screen, biochemical, luminescence. inhibition, % at 11.9 µM. 0.4% of 360,000 active. methionyl-tRNA synthetase (Trypanosoma brucei brucei). purified T. brucei MetRS, ATP depletion, Kinase-Glo luminescence;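 active means inhibition above a per-plate cutoff of the control wells' mean inhibition plus 3 SD, cut at about 5.5% in these data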;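 further: 0% = DMSO wells median and 100% = median of wells with control inhibitor compound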
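Test system – parasite MetRS enzyme · Reagent – substrates ATP, L-methionine and bulk Escherichia coli tRNA · Doses – 11.9 µM compound single dose, 0.9% DMSO · Times – 15 min enzyme-compound preincubation, 2 h reaction, 10 min detection, 25 °C · Signal – Kinase-Glo luminescence, ATP depletion format · Controls – DMSO-only wells as low control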
TbMetRS confirm: T. brucei MetRS inhibitors, confirmation, biochemical, luminescence. shares compounds with Tb MetRS inh. T. brucei MetRS enzyme, luminescence (ATP depletion). inhibition, % at 11.9 µM. 93% of 1,400 active. AID 624412, 2012; in the data active means inhibition above about 7%
Jurkat tox: Jurkat T cell cytotoxicity, cytotoxicity control for T. brucei MetRS inhibitor project, luminescence, high throughput; shares compounds with Tb MetRS inh; Jurkat cells viability, ATP luminescence; inhibition, % at 8.3 µM; 12% of 1,400 active; AID 624413, 2012; in the data active means inhibition above about 15%;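 further: 0% = vehicle and 100% = reference inhibitor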
Tb MetRS inh FP: T. brucei MetRS inhibitors, orthogonal assay for T. brucei MetRS inhibitor project, biochemical, fluorescence polarization; shares compounds with Tb MetRS inh; purified T. brucei MetRS; inhibition, % at 11.9 µM; 44% of 1,400 active; AID 651607, 2012; in the data active means inhibition above about 17%;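 further: 0% = vehicle wells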
Numbers without * were called inactive.

CC(C)NC(=O)C1CC(=O)N(CCc2ccc(F)cc2)C1 (centres undefined) was read as MsrA inhibitor 0.0, bovine MsrA act -2.4, m5-HT2A agonist 3.1 and Tb MetRS inh -0.2.
For Cc1ccc(NC(=O)CNc2cc(S(=O)(=O)N3CCOCC3)ccc2NCC2CCCO2)cc1F (centres undefined) the results were MsrA inhibitor 0.1, AHR act -4.5, bovine MsrA act -1.9, AI-2 QS mod 14.8, m5-HT2A agonist -3.5, Tb MetRS inh 14.8*, TbMetRS confirm 21.1*, Jurkat tox -3.0 and Tb MetRS inh FP 10.0.
For Cc1noc(C)c1S(=O)(=O)N(C)C[C@H]1Oc2c(NC(=O)Nc3ccccc3)cccc2C(=O)N([C@H](C)CO)C[C@@H]1C the results were MsrA inhibitor 1.9, AHR act -1.9, bovine MsrA act -1.8, m5-HT2A agonist 6.2, Tb MetRS inh 17.0*, TbMetRS confirm 56.6*, Jurkat tox 3.0 and Tb MetRS inh FP 25.1*.
Screening Brc1cccc(CNc2nc3ccccc3n2CCN2CCOCC2)c1 returned MsrA inhibitor 2.4, AHR act 2.9, bovine MsrA act -2.6, AI-2 QS mod 26.7, m5-HT2A agonist -2.1, Tb MetRS inh 7.5*, TbMetRS confirm 20.3*, Jurkat tox 8.3 and Tb MetRS inh FP 4.7.
O=C(NCCNC(=O)Nc1ccc(Cl)cc1)Nc1ccc(Cl)cc1 was read as MsrA inhibitor -0.2, bovine MsrA act -1.8, m5-HT2A agonist -4.9 and Tb MetRS inh 0.4.
`COc1cc(OC)cc(-c2sc3ccc(OC)cc3c2-c2ccc(O)cc2)c1` gave MsrA inhibitor 0.5, AHR act 35.4, bovine MsrA act -4.6, m5-HT2A agonist -6.8 and Tb MetRS inh -0.2.
C[C@H](CO)N1C[C@H](C)[C@@H](CN(C)S(=O)(=O)c2ccccc2)Oc2c(NC(=O)Nc3ccccc3)cccc2C1=O was read as MsrA inhibitor -0.1, AHR act 0.1, bovine MsrA act -0.9, m5-HT2A agonist -1.3, Tb MetRS inh 16.0*, TbMetRS confirm 34.9*, Jurkat tox -3.2 and Tb MetRS inh FP 10.0.
O=C(NNC(=O)c1cc(-c2ccc(Cl)cc2Cl)nc2ccccc12)Nc1ccccc1 was read as MsrA inhibitor 1.2, AHR act 9.0, bovine MsrA act -5.9, AI-2 QS mod 12.2, m5-HT2A agonist 0.9, Tb MetRS inh 39.0*, TbMetRS confirm 95.4*, Jurkat tox 0.6 and Tb MetRS inh FP 80.5*.
Screening COc1ccc2c(c1)CCC(C)N2C(=O)C(=O)c1c[nH]c2ccccc12 (centres undefined) returned MsrA inhibitor 0.2, AHR act 0.8, bovine MsrA act -3.0, AI-2 QS mod -1.9, m5-HT2A agonist -5.4, Tb MetRS inh 11.5*, TbMetRS confirm 17.5*, Jurkat tox 14.6 and Tb MetRS inh FP 9.7.
Screening O=C(NCc1ccccc1)[C@H]1CCCN1C(=O)[C@H]1CCCN1C(=O)c1cccs1 returned MsrA inhibitor 0.6.
Screening CCOC(=O)c1c(C)[nH]c(C(=O)OCC(=O)N(CC(C)C)c2c(N)n(Cc3ccccc3)c(=O)[nH]c2=O)c1C returned MsrA inhibitor -0.9, AHR act 4.0, bovine MsrA act -1.9, AI-2 QS mod 13.7, m5-HT2A agonist -7.8 and Tb MetRS inh -0.4.
For COC(=O)Cn1nnnc1-c1nc2cc(C)c(C)cc2[nH]c1=O the results were MsrA inhibitor 1.3, bovine MsrA act -5.7, m5-HT2A agonist 3.9 and Tb MetRS inh -0.1.
Screening O=C(Cc1ccc(Nc2nc3ccc(Br)cc3[nH]2)cc1)NCCc1cccs1 returned MsrA inhibitor -2.0, AHR act 8.1, bovine MsrA act 0.9, AI-2 QS mod 52.7, m5-HT2A agonist -5.3, Tb MetRS inh 84.3*, TbMetRS confirm 100.0*, Jurkat tox 11.5 and Tb MetRS inh FP 103.6*.
`O=C(NCc1nc2ccccc2[nH]1)C1=C[C@@H](c2csc3ccccc23)C[C@@H](OCc2ccc(CO)cc2)O1` gave MsrA inhibitor 2.7, AHR act 6.3, bovine MsrA act -2.9, AI-2 QS mod 36.1, m5-HT2A agonist -3.4, Tb MetRS inh 41.4*, TbMetRS confirm 82.3*, Jurkat tox -0.6 and Tb MetRS inh FP 49.9*.
For COc1ccc(S(=O)(=O)Nc2ccc3c(c2)C(=O)N([C@H](C)CO)C[C@H](C)[C@H](CN(C)C(=O)Nc2ccc(F)cc2)OCCCC[C@@H](C)O3)cc1 the results were MsrA inhibitor -0.3.
For O=S(=O)(c1ccccc1)N1CCCc2nc(-c3ccc(F)cc3)ccc21 the results were MsrA inhibitor -0.5.
Screening COc1ccc(NC(=S)NC(=O)c2cncc(Br)c2)c(OC)c1 returned MsrA inhibitor 0.8, AHR act 11.8, bovine MsrA act -1.9, AI-2 QS mod 13.7, m5-HT2A agonist -0.8 and Tb MetRS inh -0.7.
O=c1[nH]nc(Cc2ccc(Cl)cc2Cl)c2ccccc12 was read as MsrA inhibitor -0.6, AHR act 1.9, bovine MsrA act -2.1, AI-2 QS mod 22.5, m5-HT2A agonist -2.1, Tb MetRS inh 8.2*, TbMetRS confirm 39.1*, Jurkat tox 5.3 and Tb MetRS inh FP 20.5*.
Screening O=C(NCc1ccco1)c1cccc(Nc2nc3ccc(Br)cc3[nH]2)c1 returned MsrA inhibitor -0.1, AHR act 19.2, bovine MsrA act -6.2, AI-2 QS mod 28.2, m5-HT2A agonist -4.2, Tb MetRS inh 10.4*, TbMetRS confirm 40.4*, Jurkat tox 7.7 and Tb MetRS inh FP 31.7*.
`Cc1cc(C)cc(NC(=O)C(=O)NCC2CCCN2S(=O)(=O)c2cccs2)c1` (centres undefined) gave MsrA inhibitor -0.1, AHR act 10.5, bovine MsrA act -6.6, AI-2 QS mod 9.1, m5-HT2A agonist 2.2 and Tb MetRS inh -0.7.
Screening c1ccc2c(c1)OCc1nccn1-2 returned MsrA inhibitor -0.7.
